In ChEMBL document CHEMBL1121579, “Synthesis and adrenergic blocking effects of 2-(alkylamino)-3,4-dihydroquinazolines” (1980):

How the values were obtained:
Rattus norvegicus [1] = experiment: Antagonist effect to pressor response of 0.3 ug/kg of norepinephrine intravenously in rats at the dose 32 uM/kg.; type: functional
How it was run: (§1)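 Male Sprague-Dawley rats, 300–350 g, anesthetized with pentobarbital sodium 40 mg/kg ip, trachea cannulated for ventilation. Drugs dissolved in 0.9% saline and injected into a cannulated external jugular vein. Poorly soluble material was given in polyethylene glycol/ethanol/water 20:10:70. n = 3 per determination.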

Rattus norvegicus [2] = experiment: Decrease in mean arterial blood pressure in response to intravenous administration at 16 uM/kg of the compound.; type: functional, Artery; how it was run: as §1
Rattus norvegicus [3] = experiment: Decrease in mean arterial blood pressure in response to intravenous administration at 2 uM/kg of the compound; type: functional, Artery; how it was run: as §1
Rattus norvegicus [4] = experiment: Decrease in mean arterial blood pressure in response to intravenous administration at 32 uM/kg of the compound.; type: functional, Artery; how it was run: as §1
Rattus norvegicus [5] = experiment: Decrease in mean arterial blood pressure in response to intravenous administration at 4 uM/kg of the compound; type: functional, Artery; how it was run: as §1
Rattus norvegicus [6] = experiment: Decrease in mean arterial blood pressure in response to intravenous administration at 64 uM/kg of the compound.; type: functional, Artery; how it was run: as §1
Rattus norvegicus [7] = experiment: Decrease in mean arterial blood pressure in response to intravenous administration at 8 uM/kg of the compound; type: functional, Artery; how it was run: as §1
Rattus norvegicus [8] = experiment: Antagonist effect to pressor response of 0.3 ug/kg of norepinephrine intravenously in rats at the dose 32 uM/kg; type: functional; how it was run: as §1
Rattus norvegicus [9] = experiment: Decrease in mean arterial blood pressure in response to intravenous administration at 64 uM/kg of the compound; type: functional, Artery; how it was run: as §1
Rattus norvegicus [10] = experiment: decrease in mean arterial blood pressure in response to intravenous administration at 16 uM/kg of the compound; type: functional; how it was run: as §1
Rattus norvegicus [11] = experiment: Decrease in mean arterial blood pressure in response to intravenous administration at 32 uM/kg of the compound; type: functional, Artery; how it was run: as §1
Rattus norvegicus [12] = experiment: Decrease in mean arterial blood pressure in response to intravenous administration at 16 uM/kg of the compound; type: functional, Artery; how it was run: as §1

`CNC1=Nc2ccccc2CN1` was tested, and the Block (Rattus norvegicus [1]) was 37.8%, the “Decrease in blood pressure” value (Rattus norvegicus [2]) was 19.7% and the “Decrease in blood pressure” value (Rattus norvegicus [3]) was 4.67%. The “Decrease in blood pressure” value (Rattus norvegicus [4]) was 25%, the “Decrease in blood pressure” value (Rattus norvegicus [5]) was 7.7% and the “Decrease in blood pressure” value (Rattus norvegicus [6]) was 33.3%. For the same compound, the “Decrease in blood pressure” value (Rattus norvegicus [7]) was 12.7%.

With `NC1=Nc2ccccc2CN1` the Block (Rattus norvegicus [8]) was 49.3%, the “Decrease in blood pressure” value (Rattus norvegicus [3]) was 6.76% and the “Decrease in blood pressure” value (Rattus norvegicus [5]) was 12%. For the same compound, the “Decrease in blood pressure” value (Rattus norvegicus [9]) was 23.3%, the “Decrease in blood pressure” value (Rattus norvegicus [7]) was 13.3% and the “Decrease in blood pressure” value (Rattus norvegicus [10]) was 15%. The “Decrease in blood pressure” value (Rattus norvegicus [11]) was 17.7%.

For `CN(C)C1=Nc2ccccc2CN1`, the Block (Rattus norvegicus [8]) was 10%, the “Decrease in blood pressure” value (Rattus norvegicus [3]) was 0% and the “Decrease in blood pressure” value (Rattus norvegicus [5]) was 0%. For the same compound, the “Decrease in blood pressure” value (Rattus norvegicus [6]) was 24.7%, the “Decrease in blood pressure” value (Rattus norvegicus [7]) was 5.67% and the “Decrease in blood pressure” value (Rattus norvegicus [12]) was 7.3%. For the same compound, the “Decrease in blood pressure” value (Rattus norvegicus [11]) was 12.3%.

With `CCCN(CCC)C1=NCc2ccccc2N1` the “Decrease in blood pressure” value (Rattus norvegicus [2]) was 30.9%, the “Decrease in blood pressure” value (Rattus norvegicus [3]) was 3.2% and the “Decrease in blood pressure” value (Rattus norvegicus [4]) was 40%. For the same compound, the “Decrease in blood pressure” value (Rattus norvegicus [5]) was 7.6% and the “Decrease in blood pressure” value (Rattus norvegicus [7]) was 11.5%.

Work on `Cc1ccc(N(CC2=NCCN2)c2cccc(O)c2)cc1` [PHENTOLAMINE] yielded a Block (Rattus norvegicus [8]) of 66.2%.
